# ChEMBL document CHEMBL1126742, “Syntheses of 5'-substituted analogues of carbocyclic 3-deazaadenosine as potential antivirals” (J Med Chem, 1993)
# How the values were obtained:
# [1] = test system: Vesicular stomatitis virus; assay: Minimum inhibitory concentration against vesicular stomatitis virus; assay type: functional
# Vaccinia virus = assay: Minimum inhibitory concentration against vaccinia virus; assay type: functional; conditions: Orthopoxvirus vaccinia
# L929 [2] = assay: Inhibitory concentration (reduction in cytopathic effect) against vesicular stomatitis virus (L-929 cell line); assay type: functional, cell-based; conditions: Mus musculus
# How it was run: (§1)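 Antiviral activity was scored as inhibition of virus cytopathic effect (CPE) in the named host cells. IC50 is the drug concentration giving a 50% reduction in virus CPE.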
# L929 [3] = assay: Minimum toxic concentration against vesicular stomatitis virus (L-929 cell line); assay type: functional, Mus musculus
# How it was run: (§2)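 Host-cell toxicity was measured alongside the antiviral test. MTC is the lowest concentration of test compound giving a 50% reduction in percent survival of viable host cells.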
# L929 [4] = assay: Virus rating against vesicular stomatitis virus (L-929 cell line); assay type: functional, Mus musculus
# How it was run: (§3)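 The virus rating is computed from CPE-inhibition data by the Huffman and Sidwell method. VR > 1 means definite to moderate activity; VR < 0.5 means no significant activity.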
# LLC-MK2 [5] = assay: Inhibitory concentration (reduction in cytopathic effect) against yellow fever virus (MK2 cell line); assay type: functional, cell-based, Cercopithecidae; conditions: Macaca mulatta; how it was run: as §1
# LLC-MK2 [6] = assay: Minimum toxic concentration against yellow fever virus (MK2 cell line); assay type: functional, Cercopithecidae; how it was run: as §2
# LLC-MK2 [7] = assay: Virus rating against yellow fever virus (MK2 cell line); Evaluated by plaque reduction assay; assay type: functional, cell-based; conditions: Cercopithecidae
# Vero [8] = assay: Minimum toxic concentration against vaccinia virus (vero cell line); assay type: functional, Chlorocebus sabaeus; how it was run: as §2
# Vero [9] = assay: Inhibitory concentration (reduction in cytopathic effect) against vaccinia virus (vero cell line); assay type: functional, cell-based; conditions: Chlorocebus sabaeus; how it was run: as §1
# Vero [10] = assay: Virus rating against vaccinia virus (vero cell line); assay type: functional, Chlorocebus sabaeus; how it was run: as §3
# Vero [11] = assay: Virus rating against vaccinia virus ( vero cell line); assay type: functional, Chlorocebus sabaeus; how it was run: as §3
# L929 [12] = assay: Inhibitory concentration (reduction in cytopathic effect) against vaccinia virus (L-929 cell line); assay type: functional, cell-based; conditions: Mus musculus; how it was run: as §1
# L929 [13] = assay: Minimum toxic concentration against vaccinia virus (L-929 cell line); assay type: functional, Mus musculus; how it was run: as §2
# L929 [14] = assay: Virus rating against vaccinia virus (L-929 cell line); assay type: functional, Mus musculus; how it was run: as §3
Structure (SMILES),MIC [1] [µg/mL],MIC (Vaccinia virus) [µg/mL],IC50 (L929 [2]) [µg/mL],MTC50 (L929 [3]) [µg/mL],VR (L929 [4]),IC50 (LLC-MK2 [5]) [µg/mL],MTC50 (LLC-MK2 [6]) [µg/mL],VR (LLC-MK2 [7]),MTC50 (Vero [8]) [µg/mL],IC50 (Vero [9]) [µg/mL],VR (Vero [10]),VR (Vero [11]),IC50 (L929 [12]) [µg/mL],MTC50 (L929 [13]) [µg/mL],VR (L929 [14])
Nc1nccc2c1ncn2[C@@H]1C[C@H](CO)[C@H](O)C1O (stereo partly drawn),20,20,,,,,,,,,,,,,
C[C@H]1C[C@@H](n2cnc3c(N)nccc32)C(O)[C@H]1O (stereo partly drawn),,,100,100,1,23,104,Evaluated by plaque reduction assay,100,3.1,1.4,,,,
NC(=O)[C@H]1C[C@@H](n2cnc3c(N)nccc32)C(O)[C@H]1O (stereo partly drawn),,,,,,,,,320,32,,0.7,,,
OC[C@H]1C[C@@H](n2cnc3cnccc32)C(O)[C@H]1O (stereo partly drawn),,,49,79,0.7,70,100,Evaluated by plaque reduction assay,,,,,7,249,1
Nc1nccc2c1ncn2[C@@H]1C[C@H](CCl)[C@H](O)C1O (stereo partly drawn),,,88,283,0.4,,,,,,,,32,90,0.6
Nc1nccc2c1ncn2[C@@H]1C[C@H](CBr)[C@H](O)C1O (stereo partly drawn),,,147,320,0.3,,,,320,87,0.6,,,,
NC[C@H]1C[C@@H](n2cnc3c(N)nccc32)C(O)[C@H]1O (stereo partly drawn),,,,,,,,,320,18,1,,,,
